Reference: ChEMBL document CHEMBL1671700, “Structure-activity analysis of vinylogous urea inhibitors of human immunodeficiency virus-encoded ribonuclease H” (Antimicrob Agents Chemother, 2010)
Activity calls are given as the source filed them. No cut-off for these calls is given here.

Tests used:
[1] = target: T1, Human immunodeficiency virus type 1 reverse transcriptase (Human immunodeficiency virus 1, UniProt Q72547); experiment: Inhibition of RNase H activity of HIV-1 HXB2 reverse transcriptase p66/p51 after 10 mins by fluorescence spectrophotometry
Summary of the method: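 His-p66/His-p51 RT from HIV-1 HXB2, 250 ng, with 250 nM 18-nt 3′-fluorescein RNA annealed to 5′-dabsyl DNA. Hydrolysis started by adding hybrid. 37°C, fluorescence (ex 475/em 520 nm) read every minute for 10 min. Percent inhibition from initial rates, plotted against log concentration. Triplicate.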

[2] = target: Human immunodeficiency virus type 1 reverse transcriptase (Human immunodeficiency virus 1) (UniProt Q72547); experiment: Binding affinity to HIV-1 HXB2 reverse transcriptase p66/p51 assessed as changes in enzyme orientation on polypurine tract-containing RNA-DNA hybrid by FRET assay
Summary of the method: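 Single-molecule FRET. Substrate: 21-nt PPT:D2 RNA-DNA primer annealed at 1.2:1 to a biotinylated 50-nt DNA template. Cy5 acceptor near the template 3′ end; Cy3 donor on the RNase H C terminus of p66. His-p66/His-p51 RT is from the HXB2 isolate. Inhibitor was added at 10 μM final.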

[3] = target: Human immunodeficiency virus type 1 reverse transcriptase (Human immunodeficiency virus 1) (UniProt Q72547); experiment: Inhibition of RNase H activity of HIV-1 HXB2 reverse transcriptase p66/p51 pre-incubated with RNA-DNA hybrid followed by addition of compound and magnesium ions
[4] = target: Human immunodeficiency virus type 1 reverse transcriptase (Human immunodeficiency virus 1) (UniProt Q72547); experiment: Inhibition of RNase H activity of HIV-1 HXB2 reverse transcriptase p66/p51 preincubated with compound and RNA-DNA hybrid substrate followed by addition of magnesium ions
[5] = system: Human immunodeficiency virus 1; experiment: Antiviral activity against HIV-1 isolate RF infected in human CEM-SS cells assessed as inhibition of virus induced cytopathic effect by XTT assay; format: functional, organism-based; conditions: Human immunodeficiency virus 1, isolate RF
Summary of the method: (§1)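 HIV-1 RF isolate in human T-cell line CEM-SS; XTT-based cell viability read-out following Weislow et al.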

[6] = Cytotoxicity against human CEM-SS cells by XTT assay; format: cell-based; summary of the method: as §1
[7] = target: Human immunodeficiency virus type 1 reverse transcriptase (Human immunodeficiency virus 1) (UniProt Q72547); experiment: Binding affinity to HIV-1 HXB2 reverse transcriptase p66/p51 at increased temperature by Van't Hoff analysis
Summary of the method: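 His-p66/His-p51 RT (4 nM) and RNA-DNA hybrid (250 nM) were run at 20, 25, 30 and 35°C. The reaction was started with substrate, incubated 30 min and quenched with EDTA. Product fluorescence was read, with quadruplicate dose-response curves at each temperature. Ki was fitted as v_i/v_o = 1/[1 + ([I]/Ki)], simple nontight-binding inhibition.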

[8] = target: Human immunodeficiency virus type 1 reverse transcriptase (Human immunodeficiency virus 1) (UniProt Q72547); experiment: Inhibition of DNA-dependent DNA polymerase activity of HIV1 HXB2 reverse transcriptase p66/p51at 50 uM after 10 mins by fluorescence spectrophotometry
[9] = target: T1, Human immunodeficiency virus type 1 reverse transcriptase; experiment: Inhibition of RNase H activity of HIV-1 reverse transcriptase
Summary of the method: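 Recombinant His-p66/His-p51 RT (HXB2) was mixed with inhibitor in DMSO, then the reaction was started with 18-bp hybrid (3′-fluorescein RNA/5′-dabsyl DNA). Run at 37°C for 10 min, read ex 475/em 520 nm every minute. IC50 from initial-rate % inhibition vs log[inhibitor], triplicate.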

[10] = target: Reverse transcriptase (Human immunodeficiency virus 2, UniProt Q06347); experiment: Inhibition of RNase H activity of HIV-2 reverse transcriptase
Sequence of Reverse transcriptase (Q06347 whole entry): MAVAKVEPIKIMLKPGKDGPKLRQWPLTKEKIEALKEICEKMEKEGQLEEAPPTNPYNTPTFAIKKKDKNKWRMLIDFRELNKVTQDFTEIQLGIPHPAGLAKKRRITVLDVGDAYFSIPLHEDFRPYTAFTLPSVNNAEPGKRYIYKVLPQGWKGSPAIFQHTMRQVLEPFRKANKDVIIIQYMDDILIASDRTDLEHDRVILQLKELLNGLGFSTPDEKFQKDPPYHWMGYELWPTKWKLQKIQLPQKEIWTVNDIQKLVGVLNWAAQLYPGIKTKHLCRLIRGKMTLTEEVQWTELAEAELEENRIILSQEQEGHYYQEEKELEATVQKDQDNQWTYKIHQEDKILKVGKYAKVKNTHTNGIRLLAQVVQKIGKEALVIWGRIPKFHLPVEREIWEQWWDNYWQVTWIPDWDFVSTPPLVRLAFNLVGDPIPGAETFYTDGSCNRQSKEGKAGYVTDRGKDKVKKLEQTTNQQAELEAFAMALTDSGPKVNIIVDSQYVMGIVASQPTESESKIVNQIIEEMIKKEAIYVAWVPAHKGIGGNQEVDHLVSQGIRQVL

IC50 [1]	SMILES	further results
> 100 µM	COc1ccc(-c2nc3sc(C)c(C)c3c(=O)[nH]2)cc1	
	NC(=O)c1c(N)sc2c1CCCCC2	Activity [2]: Active; inhibition [3]: inactive; inhibition [4]: Active; IC50 [5]: 4.3 µM; CC50 [6]: 19.9 µM; Activity [7]: inactive
> 500 µM	NC(=O)c1ccsc1N	
> 100 µM	Cc1sc2nc(-c3ccccc3)[nH]c(=O)c2c1C	
> 500 µM	NC(=O)c1c(N)sc2c1CCCCCC2	
4.2 µM	CCOc1ccc(NC(=O)c2c(NC(=O)c3ccco3)sc3c2CCCCC3)cc1	
> 500 µM	Cc1sc(N)c(C(N)=O)c1C	
> 500 µM	Cc1ccc(NC(=O)c2c(NC(=O)c3ccccc3F)sc3c2CCCCC3)cc1	
2.9 µM	Cc1onc(-c2ccccc2)c1C(=O)Nc1sc(C)c(C)c1C(N)=O	
2.8 µM	Cc1ccc(C(=O)Nc2sc(C)c(C)c2C(N)=O)cc1	
> 500 µM	CCOc1ccc(NC(=O)c2c(NC(=O)c3ccccc3)sc3c2CCCCC3)cc1	
21 µM	Cc1sc(NC(=O)C2CC3CCC2C3)c(C(N)=O)c1C (centres undefined)	
> 500 µM	COc1ccccc1NC(=O)c1c(NC(=O)Cc2ccccc2)sc2c1CCCCC2	IC50 [5]: 54 µM; CC50 [6]: 141 µM
> 500 µM	NC(=O)c1c(N)sc2c1CCC2	
6.9 µM	NC(=O)c1c(NC(=O)COc2ccccc2)sc2c1CCCCC2	
14 µM	NC(=O)c1c(N)sc2c1CCCC2	
> 500 µM	O=C(Nc1sc2c(c1C(=O)Nc1cccc3ccccc13)CCCCC2)c1ccccc1F	
1.7 µM	Cc1sc(NC(=O)c2ccc(Br)o2)c(C(N)=O)c1C	
27.3 µM	Cc1sc(NC(=O)C2CCCO2)c(C(N)=O)c1C (centres undefined)	
	CC(C)c1ccc(O)c(=O)c(O)c1 [BETA-THUJAPLICINOL]	IC50 [9]: 0.25 µM; IC50 [10]: 0.25 µM; Activity [7]: inactive
> 500 µM	Cc1cc(Cl)ccc1CCC(=O)Nc1sc(C)c(C)c1C(N)=O	
5.1 µM	Cc1sc(NC(=O)c2ccc3c(c2)OCO3)c(C(N)=O)c1C	IC50 [5]: 19 µM; CC50 [6]: 38 µM
3.4 µM	Cc1sc(NC(=O)c2ccco2)c(C(N)=O)c1C	

SMILES	IC50 [1]	further results
Cc1sc2nc(-c3ccc([N+](=O)[O-])cc3)[nH]c(=O)c2c1C	0.85 µM	Activity [2]: Active; inhibition [8]: inactive
Cc1sc(NC(=O)c2cccc([N+](=O)[O-])c2)c(C(N)=O)c1C	1.3 µM	Activity [2]: Active
